One compound from ChEMBL document CHEMBL1212735, “Metronidazole resistance in Prevotella spp. and description of a new nim gene in Prevotella baroniae” (2010) can be followed below.

Common to all, as to type: functional
For assay [1], the system named is Prevotella baroniae. As to the kind of experiment: Antimicrobial activity against Prevotella baroniae LBN 427 expressing nimI gene assessed as inhibition of growth after three consecutive subcultures on compound free medium by agar dilution method. To be noted: Segatella baroniae. The method, boiled down: (§1)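 Stability of induced resistance: metronidazole-selected isolates were subcultured three consecutive times on drug-free brucella blood agar (5% sheep blood, hemin, vitamin K1) under anaerobic conditions, then MIC was redetermined by CLSI agar dilution. Resistance was called stable if the MIC held within ±1 dilution. Duplicate experiments.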

Assay [2] concerns Prevotella bivia. As to the kind of experiment: Antimicrobial activity against slow growing colonies of Prevotella bivia LBP 4 deficient in nim gene assessed as inhibition of growth at 48 hrs by agar dilution method. To be noted: LBP 4, 48 h. The method, boiled down: (§2)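 Metronidazole MIC by agar dilution per CLSI M11-A7 on brucella agar with 5% sheep blood, hemin and vitamin K1. Plates incubated anaerobically at 35°C and read at 48 h, with a second reading after a further 72 h. B. fragilis ATCC 25285T and B. thetaiotaomicron ATCC 29741 served as controls. Done in duplicate; EUCAST breakpoints applied (S ≤4, R ≥8 μg/ml).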

The test system of assay [3] is Prevotella baroniae. As to the kind of experiment: Antimicrobial activity against Prevotella baroniae LBP 19 expressing nim gene assessed as inhibition of growth at 48 hrs by agar dilution method. To be noted: Segatella baroniae, LBP 19, 48 h. The method, boiled down:
(§3)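 Metronidazole MIC by agar dilution (CLSI M11-A7) on brucella agar with 5% sheep blood, hemin and vitamin K1. Plates were read after 48 h at 35°C under anaerobic conditions. Susceptible was MIC ≤ 4 μg/ml and resistant MIC ≥ 8 μg/ml (EUCAST). B. fragilis ATCC 25285T and B. thetaiotaomicron ATCC 29741 were run as controls. Duplicate assays.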

Assay [4] relates to Prevotella nanceiensis. As to the kind of experiment: Antimicrobial activity against Prevotella nanceiensis LBN 298 deficient in nim gene assessed as inhibition of growth at 48 hrs by Etest method. The settings on record: Hoylesella nanceiensis, LBN 298, 48 h. A digest of the protocol:
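Metronidazole Etest, per the manufacturer's instructions, on brucella blood agar with hemin and vitamin K1. Read after 48 h at 35°C under anaerobic conditions. Breakpoints were ≤ 4 μg/ml susceptible and ≥ 8 μg/ml resistant (EUCAST). Duplicate assays.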

In assay [5] the test system is Prevotella bivia. As to the kind of experiment: Antimicrobial activity against slow growing colonies of Prevotella bivia LBN 361 deficient in nim gene assessed as inhibition of growth at 48 hrs by agar dilution method. The settings on record: LBN 361, 48 h. A digest of the protocol:
as §2

For assay [6], the system named is Prevotella baroniae. As to the kind of experiment: Antimicrobial activity against Prevotella baroniae DSM 16972T expressing nimI gene assessed as inhibition of growth after several passages on plates containing increasing concentrations of compound by agar dilution method. The settings on record: Segatella baroniae. The method, boiled down: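 Induction of metronidazole resistance: bacterial suspensions inoculated onto brucella blood agar (5% sheep blood, hemin, vitamin K1) containing metronidazole at increasing concentrations, grown anaerobically at 37°C. Colonies growing at the highest concentration were retested for MIC by CLSI agar dilution on the same agar. Duplicate experiments.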

For assay [7], the system named is Prevotella bivia. As to the kind of experiment: Antimicrobial activity against Prevotella bivia LBN 371 deficient in nim gene assessed as inhibition of growth at 48 hrs by agar dilution method. The settings on record: LBN 371, 48 h. A digest of the protocol:
as §3

The test system of assay [8] is Prevotella bivia. As to the kind of experiment: Antimicrobial activity against Prevotella bivia LBP 38 deficient in nim gene assessed as inhibition of growth at 48 hrs by agar dilution method. To be noted: LBP 38, 48 h. The method, boiled down: as §3
The test system of assay [9] is Prevotella bivia. As to the kind of experiment: Antimicrobial activity against slow growing colonies of Prevotella bivia LBN 350 deficient in nim gene assessed as inhibition of growth at 48 hrs by agar dilution method. To be noted: LBN 350, 48 h. The method, boiled down:
(§4)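 Slowly growing colonies inside the Etest inhibition zone, seen after prolonged incubation (an additional 72 h after the 48 h reading), were subcultured without antibiotic. They were then retested for metronidazole MIC by agar dilution on supplemented brucella blood agar under anaerobic conditions.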

Assay [10] deals with Prevotella nanceiensis. As to the kind of experiment: Antimicrobial activity against Prevotella nanceiensis LBN 293b deficient in nimI gene assessed as inhibition of growth after three consecutive subcultures on compound free medium by agar dilution method. The settings on record: Hoylesella nanceiensis. The method, boiled down: as §1
Assay [11] concerns Prevotella bivia. As to the kind of experiment: Antimicrobial activity against slow growing colonies of Prevotella bivia LBN 333 deficient in nim gene assessed as inhibition of growth at 48 hrs by agar dilution method. The settings on record: LBN 333, 48 h. The method, boiled down: as §4
Assay [12] deals with Prevotella bivia. As to the kind of experiment: Antimicrobial activity against Prevotella bivia LBN 332 deficient in nim gene assessed as inhibition of growth at 48 hrs by agar dilution method. The settings on record: LBN 332, 48 h. A digest of the protocol: as §3

Values after ≈ are worked out from the molar mass of the structure shown.

On to `Cc1ncc([N+](=O)[O-])n1CCO` [METRONIDAZOLE], for which the MIC was 128 µg/mL (≈ 748 µM) in the assay with Prevotella baroniae [1]; 32 µg/mL (≈ 187 µM) in the assay on Prevotella bivia [2]; 1 µg/mL (≈ 5.84 µM) with Prevotella baroniae [3]; 4 µg/mL (≈ 23.4 µM) in the assay with Prevotella nanceiensis [4]; 32 µg/mL (≈ 187 µM) in the assay with Prevotella bivia [5]; 16 µg/mL (≈ 93.5 µM) in the assay with Prevotella baroniae [6]. Further, the MIC was determined as 4 µg/mL (≈ 23.4 µM) with Prevotella bivia [7]; 2 µg/mL (≈ 11.7 µM) in the assay with Prevotella bivia [8]; 16 µg/mL (≈ 93.5 µM) in the assay on Prevotella bivia [9]; 256 µg/mL (≈ 1500 µM) in the assay with Prevotella nanceiensis [10]; 32 µg/mL (≈ 187 µM) in the assay on Prevotella bivia [11]; 4 µg/mL (≈ 23.4 µM) in the assay on Prevotella bivia [12].
